From PubChem BioAssay
KCNQ1 block = inhibitors of human KCNQ1 potassium channel; P51787; CHO-K1 KCNQ1, FluxOR thallium flux fluorescence; hits give high values; B-score at 10 µM; actives 1.3% (n = 310,000);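 active = compounds whose thallium flux B-score, printed positive for inhibition, exceeds three library SD while starting fluorescence stays within three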;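 also: channel opened by potassium depolarization with thallium stimulus after 20 min compound exposure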
KCNK3 inh = human KCNK3 channel inhibition, primary screen. actives 0.84% (n = 340,000). B-score at 10 µM. CHO-KCNK3 thallium flux, FluxOR fluorescence; hits give low values. AID 602410. O14649;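 active = B-score under library mean minus 4 SD, starting fluorescence ratio at most library mean plus 5 SD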;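 also: more negative B-score means stronger inhibition of thallium flux through KCNK3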
hERG protect = compounds protecting human hERG from proarrhythmic drug block | CHO-hERG, FluxOR thallium flux, dofetilide IC70 present | actives 0.51% (n = 310,000) | activation (rescue from dofetilide block), less the hit threshold, % at 10 µM | AID 1511;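 active = activation above the mean of controls blocked by dofetilide plus 5 SD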;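 also: thallium influx through hERG after potassium depolarization seen as dye fluorescence rise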
KCNK9 inh-1 = inhibitors of human KCNK9 two-pore domain potassium channel; Q9NPC2; HEK293 KCNK9, FluxOR thallium flux fluorescence; hits give low values; B-score at 10 µM; AID 488922; actives 1.2% (n = 310,000);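 active = ratio B-score over 3 SD below the library mean, with starting fluorescence within 5 SD of its mean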;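 also: negative B-score means less thallium flux so channel inhibition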
Kir21 block = Kir2.1 (mouse) channel inhibition; P35561; HEK293-Kir2.1, FluxOR thallium flux fluorescence; hits give low values; B-score at 10 µM; actives 0.85% (n = 310,000); AID 1672;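 active = fluorescence ratio B-score at or below minus 3 SD of library scores, with starting-brightness B-score within 2 SD, cut at about -4.2 in these data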;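 also: channel flux triggered by added potassium and thallium sulfate stimulus; B-score of peak minus minimum fluorescence over baseline after thallium stimulus; more negative B-score means stronger Kir2.1 block with less thallium influx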
Target sequence (P35561 whole entry, looked up): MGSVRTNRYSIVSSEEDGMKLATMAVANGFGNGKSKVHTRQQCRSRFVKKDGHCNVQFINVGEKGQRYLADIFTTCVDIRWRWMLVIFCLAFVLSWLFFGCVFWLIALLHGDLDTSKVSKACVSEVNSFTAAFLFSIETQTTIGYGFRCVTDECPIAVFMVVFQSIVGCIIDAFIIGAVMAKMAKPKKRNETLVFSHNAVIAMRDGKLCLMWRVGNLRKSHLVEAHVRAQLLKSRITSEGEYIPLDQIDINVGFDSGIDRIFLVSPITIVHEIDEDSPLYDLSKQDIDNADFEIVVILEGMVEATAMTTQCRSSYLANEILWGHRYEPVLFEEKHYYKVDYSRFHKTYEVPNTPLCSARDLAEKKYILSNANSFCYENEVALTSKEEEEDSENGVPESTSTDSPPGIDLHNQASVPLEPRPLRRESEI
KCNQ1 act = potentiators or activators of human KCNQ1 potassium channel. AID 2648. actives 0.35% (n = 310,000). P51787. CHO-K1 KCNQ1, thallium flux FluxOR fluorescence; hits give high values. B-score at 10 µM;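 active = fluorescence ratio B-score, a plate-corrected score, at least three library SD, with initial intensity B-score within 5 SD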
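Assay system: CHO-K1 cells stably expressing KCNQ1; Medium: assay buffer with matched DMSO; Also added: K+/Tl+ depolarizing stimulus; Dosing: single dose; Timing: dye 90 min, compound 20 min, room temperature; Measured by: kinetic FluxOR thallium fluorescence, 10-s 1-Hz baseline, 110-s post-stimulus read; Read-out: peak-minus-minimum fluorescence over initial fluorescence, negative-control normalized, B-scored.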
hERG ctr = counter-screen for Kir2.1 inhibitors: effect on human hERG. shares compounds with Kir21 block. hERG-expressing cells, thallium flux. inhibition, % at 10 µM. actives 20% (n = 320). AID 2236;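 also: host cells are CHO cells stably expressing hERG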
KCNK9 inh-2 = human KCNK9 off-target activity of Kir2.1 blockers; actives 5% (n = 320); KCNK9-expressing cells, ion flux inhibition; shares compounds with Kir21 block; AID 2329; inhibition, % at 10 µM
Kir2-1 patch inh = mouse Kir2.1 inward rectifier channel inhibition; shares compounds with Kir21 block; Kir2.1 cells, automated patch-clamp current inhibition; inhibition, % at 25 µM; actives 71% (n = 320)
Starred values were filed as active, the others as inactive; i = inactive; x = not tested or not shown. Sampled rows, rich in hits. Any-hit rate of the full collection: about 3.8%. Unless noted, no rule for the calls is given here.

SMILES	KCNQ1 block	KCNK3 inh	hERG protect	KCNK9 inh-1	Kir21 block	KCNQ1 act	hERG ctr	KCNK9 inh-2	Kir2-1 patch inh
O=[N+]([O-])c1cccc(S(=O)(=O)NCC2CC3CCC2C3)c1 (stereo not drawn)	i	i	-5	i	0.1	i	x	x	x
O=C(NCCO)N1c2ccccc2Sc2ccccc21	i	i	-3	i	-0.01	i	x	x	x
COc1cccc2cc(C(=O)Nc3ccccc3C(=O)N3CCOCC3)oc12	i	i	-7	i	-0.3	i	x	x	x
O=C(NNC(=O)c1csc(N2CCOCC2)n1)c1ccc(Cl)nc1	i	i	-4	i	0.18	i	x	x	x
COC(=O)c1ccc(CN(C(=O)N2CCN(C)CC2)S(=O)(=O)c2ccc(C)cc2)cc1	i	i	-7	i	0.28	i	x	x	x
COc1ccc(C(CNc2nc(-c3cccnc3)nc3ccccc23)N(C)C)cc1 (stereo not drawn)	i	i	-15	i	0.05	i	x	x	x
COc1cc(OC)c(OC)cc1CNc1cc(C)ccc1OC	i	i	-7	i	-5.8*	i	i	i	29%*
CC1=CC(C)(C)N(C(=O)CSc2nnc(C)s2)c2ccc(C)cc21	i	i	-6	i	-7.1*	i	i	i	8.3%*
C=CCc1ccccc1OCCNCc1ccccc1	i	i	-11	i	-8.9*	i	i	i	75%*
CCOc1cc(/C=N/O)ccc1OS(=O)(=O)c1ccc(C)cc1	i	i	-5	i	-7.5*	i	i	i	6.7%*
CCC(C(=O)OCC(=O)Nc1cccc(S(=O)(=O)NC2=NCCCCC2)c1)c1ccccc1 (stereo not drawn)	i	x	-8	i	-0.63	i	x	x	x
CCn1c(COc2ccccc2)nnc1SCc1ccc(C#N)cc1	i	i	-11	i	-6.5*	i	i	i	25%*
O=C(NC(=S)N(CCCCO)C1CCCCC1)c1sc2ccccc2c1Cl	i	i	18*	i	-2.3	31*	x	x	x
Cc1onc(-c2c(F)cccc2Cl)c1C(=O)c1ccc(F)cc1	i	i	-10	i	-4.8*	i	x	x	x
CCc1nc(C)cn1S(=O)(=O)c1cc(Cl)c(OC)cc1Cl	i	i	-5	i	-10*	i	i	i	51%*
COC(=O)C(NC(=O)c1ccc(Cl)cc1)(Nc1nc(C)cs1)C(F)(F)F (stereo not drawn)	i	i	-13	i	0.45	i	x	x	x
O=C(Nc1ccccc1)c1nc2ccccc2s1	i	i	-10	i	0.83	i	x	x	x
O=C(CN(Cc1ccccc1)S(=O)(=O)c1cccc(C(F)(F)F)c1)NC1CCCCC1	i	i	-10	i	-0.1	i	x	x	x
CC1CCN(C(=S)NC(=O)c2ccccc2)CC1	i	i	-6	i	0.29	i	x	x	x
CCN(CC(=O)Nc1c(F)cccc1F)C(=O)c1ccc2c(c1)OCO2	x	i	x	x	x	x	x	x	x
O=C(c1c(F)cccc1F)N(Cc1cccs1)C1CCCC1	i	i	-8	i	-1.1	i	x	x	x
CN(Cc1cnn(C)c1)Cc1nc(Cc2ccccc2Cl)no1	i	i	-5	i	-0.67	i	x	x	x
CCCc1ccccc1OCCNS(=O)(=O)c1cc2c(cc1C)OCC(=O)N2	i	i	-18	i	-6.5*	i	i	i	i
Cc1c(Br)cc(C(=O)OC2CCN(C)CC2)c(C)c1C	i	i	-12	i	-10*	i	i	i	45%*
O=C(NCCCN1CCOCC1)c1ccc(CSc2ccc(Cl)cc2)cc1	i	i	-13	i	-7.8*	i	46%*	i	21%*
SMILES	KCNQ1 block	KCNK3 inh	hERG protect	KCNK9 inh-1	Kir21 block	KCNQ1 act	hERG ctr	KCNK9 inh-2	Kir2-1 patch inh
CC1CCN(C(=O)Nc2ccc3nsnc3c2)CC1	i	i	-2	i	0.81	i	x	x	x
COc1ccc(CNC(=O)Cn2cc(C(F)(F)F)ccc2=O)cc1	i	i	-11	i	0.03	i	x	x	x
Oc1ccc2ccccc2c1N=Nc1ccccn1	i	i	-6	-7.3*	-2.4	i	x	x	x
CCC1C(=O)CC(c2ccccc2)NC1c1ccccc1 (stereo not drawn)	i	i	-5	-6.6*	-0.03	i	x	x	x
CCCCOc1ccc(C2OC34CCCCC3C(C#N)(C#N)C2(C#N)C(=N)O4)cc1 (stereo not drawn)	i	i	-15	i	-0.03	i	x	x	x
CCc1nc(C)cn1S(=O)(=O)c1cc(Br)ccc1OC	i	i	-14	i	-8.9*	i	i	i	64%*
O=C(CSc1nnc(CNC(=O)c2cccs2)o1)Nc1ccccc1F	i	i	-7	i	0.7	i	x	x	x
C#CC(CO)N(CCN(Cc1ccccc1)C(C#C)CO)Cc1ccccc1 (stereo not drawn)	i	i	-4	i	-11*	i	i	i	3.9%*
CC(C)Oc1ccccc1NC(=O)CSc1nc2ccccc2c(=O)n1C	i	i	-8	i	-8.9*	i	i	i	9.9%*
O=[N+]([O-])c1cc(C(F)(F)F)ccc1Sc1nccn1Cc1ccccc1	i	i	-10	i	-8.5*	i	i	i	7.0%*
Cc1ccc2nc(CCCc3nc4ccc(C)cc4[nH]3)[nH]c2c1	i	i	-9	i	-8.6*	i	i	i	i
CCCCN1CCc2c1nc1ccc(Br)cc1c2N	i	i	-25	i	-11*	i	i	i	12%*
COc1ccc(S(=O)(=O)N2CCCCCC2)cc1	i	i	-12	i	-0.01	i	x	x	x
O=C(N/N=C/c1cc([N+](=O)[O-])ccc1O)c1cc(-c2ccccc2)nc2ccccc12	7*	i	-6	i	1.3	i	x	x	x
Cc1cccc(-c2cc(C(=O)Nc3ccncc3)c3ccccc3n2)c1	i	i	-3	i	-0.85	i	x	x	x
O=C(/C=C/c1cc(Br)ccc1O)c1ccco1	i	-9.8*	-23	i	-5.9*	i	x	x	x
